ChEMBL document CHEMBL1687738, “Effect of Candida glabrata FKS1 and FKS2 mutations on echinocandin sensitivity and kinetics of 1,3-beta-D-glucan synthase: implication for the existing susceptibility breakpoint” (Antimicrob Agents Chemother, 2009)
In brackets after ≈: the same amount, converted by molar mass. Starred links: 1 amine or outer side, 2 acyl side, 3 side chain; linkers in the order of their positions; H or OH if unused. Positions of bridges follow the written chain, without caps; N, C: chain ends. Non-standard residues stand in square brackets, D forms with d. Residues, ends and D or L forms follow the SMILES beside them. *: point of attachment. hTyr(3S-OH,4S-OH,3'-OSO3H) = N[C@H](C(=O)O)[C@H](O)[C@@H](O)c1ccc(O)c(OS(=O)(=O)O)c1; Orn(4R-OH,5R-OH) = O=C([C@H](C[C@@H](O)[C@@H](O)N[*:3])N[*:1])[*:2]; Pro(3S-OH,4S-Me) = C[C@H]1CN[C@H](C(=O)O)[C@H]1O; X1 = CCCCCOc1ccc(-c2cc(-c3ccc(C(=O)*)cc3)no2)cc1; Gln(3R-OH) = NC(=O)C[C@@H](O)[C@H](N)C(=O)O; Hyp = O=C(O)[C@@H]1C[C@@H](O)CN1

Legend:
[1] = Inhibition of Candida glabrata isolate 42971 1,3-beta-D-glucan synthase Fks1p D632Y mutant/Fks2p R1377STOP mutant; set-up: species or system Nakaseomyces glabratus
Method in brief: (§1)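 Cells grown in YPD broth at 35°C with vigorous shaking to early stationary phase. Membrane protein extracted and glucan synthase partially purified by product entrapment. Filtration polymerization assay measured [3H]glucose incorporation into product, started by adding enzyme. Echinocandin serial dilutions spanned 0.01–10,000 ng/ml, with 1% DMSO controls for anidulafungin. IC50 from variable-slope sigmoidal fit.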

1,3-beta-glucan synthase [2] = molecular target: 1,3-beta-glucan synthase (Candida glabrata, UniProt F5BCZ9, W1375L); assay: Inhibition of Candida glabrata isolate 5416 1,3-beta-D-glucan synthase wild type Fks1p/Fks2p W1375L mutant; set-up: species or system Nakaseomyces glabratus; method in brief: as §1
Nakaseomyces glabratus [3] = assay: Antifungal activity against Candida glabrata isolate 5416 expressing wild type Fks1p and Fks2p W1375L mutant by CLSI method in presence of 50% human serum; format: functional
Method in brief: (§2)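 Broth microdilution MIC per CLSI M27-A3 in RPMI 1640 supplemented with 50% serum. Caspofungin and micafungin stocks in sterile water; anidulafungin stock in 100% DMSO; stocks kept at −86°C.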

1,3-beta-glucan synthase [4] = molecular target: 1,3-beta-glucan synthase (Candida glabrata, UniProt F5BCZ9, S663P); assay: Inhibition of Candida glabrata isolate 3830 1,3-beta-D-glucan synthase wild type Fks1p/Fks2p S663P mutant; set-up: species or system Nakaseomyces glabratus; method in brief: as §1
Nakaseomyces glabratus [5] = assay: Antifungal activity against Candida glabrata isolate 5847 expressing Fks1p S629P mutant and wild type Fks2p by CLSI method; format: functional
Method in brief: (§3)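 Broth microdilution MIC per CLSI M27-A3 in RPMI 1640 medium without serum. Caspofungin and micafungin stocks in sterile water; anidulafungin stock in 100% DMSO; stocks kept at −86°C.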

Nakaseomyces glabratus [6] = assay: Antifungal activity against Candida glabrata isolate 42031 expressing wild type Fks1p and Fks2p D666E mutant by CLSI method; format: functional; method in brief: as §3
Nakaseomyces glabratus [7] = assay: Antifungal activity against Candida glabrata isolate 41026 expressing wild type Fks1p and Fks2p F659S mutant by CLSI method; format: functional; method in brief: as §3
[8] = molecular target: 1,3-beta-glucan synthase component FKS1 (Candida glabrata, UniProt E2GKZ4, F625S); assay: Inhibition of Candida glabrata isolate 42997 1,3-beta-D-glucan synthase Fks1p F625S mutant/wild type Fks2p; set-up: species or system Nakaseomyces glabratus; method in brief: as §1
Nakaseomyces glabratus [9] = assay: Antifungal activity against Candida glabrata isolate 234 expressing wild type Fks1p and Fks2p F659V mutant by CLSI method in presence of 50% human serum; format: functional; method in brief: as §2
Nakaseomyces glabratus [10] = assay: Antifungal activity against Candida glabrata isolate 218 expressing wild type Fks1p and Fks2p by CLSI method; format: functional; method in brief: as §3
Nakaseomyces glabratus [11] = assay: Antifungal activity against Candida glabrata isolate 42997 expressing Fks1p F625S mutant and wild type Fks2p by CLSI method in presence of 50% human serum; format: functional; method in brief: as §2
Nakaseomyces glabratus [12] = assay: Antifungal activity against Candida glabrata isolate 42971 expressing Fks1p D632Y mutant and Fks2p R1377STOP mutant by CLSI method; format: functional; method in brief: as §3
[13] = molecular target: 1,3-beta-glucan synthase component FKS1 (Candida glabrata, UniProt E2GKZ4, D632G); assay: Inhibition of Candida glabrata isolate 21900 1,3-beta-D-glucan synthase Fks1p D632G mutant/wild type Fks2p; set-up: species or system Nakaseomyces glabratus; method in brief: as §1
1,3-beta-glucan synthase component FKS1 (Candida glabrata, UniProt E2GKZ4, D632G), sequence (E2GKZ4 entry or part of it D632G): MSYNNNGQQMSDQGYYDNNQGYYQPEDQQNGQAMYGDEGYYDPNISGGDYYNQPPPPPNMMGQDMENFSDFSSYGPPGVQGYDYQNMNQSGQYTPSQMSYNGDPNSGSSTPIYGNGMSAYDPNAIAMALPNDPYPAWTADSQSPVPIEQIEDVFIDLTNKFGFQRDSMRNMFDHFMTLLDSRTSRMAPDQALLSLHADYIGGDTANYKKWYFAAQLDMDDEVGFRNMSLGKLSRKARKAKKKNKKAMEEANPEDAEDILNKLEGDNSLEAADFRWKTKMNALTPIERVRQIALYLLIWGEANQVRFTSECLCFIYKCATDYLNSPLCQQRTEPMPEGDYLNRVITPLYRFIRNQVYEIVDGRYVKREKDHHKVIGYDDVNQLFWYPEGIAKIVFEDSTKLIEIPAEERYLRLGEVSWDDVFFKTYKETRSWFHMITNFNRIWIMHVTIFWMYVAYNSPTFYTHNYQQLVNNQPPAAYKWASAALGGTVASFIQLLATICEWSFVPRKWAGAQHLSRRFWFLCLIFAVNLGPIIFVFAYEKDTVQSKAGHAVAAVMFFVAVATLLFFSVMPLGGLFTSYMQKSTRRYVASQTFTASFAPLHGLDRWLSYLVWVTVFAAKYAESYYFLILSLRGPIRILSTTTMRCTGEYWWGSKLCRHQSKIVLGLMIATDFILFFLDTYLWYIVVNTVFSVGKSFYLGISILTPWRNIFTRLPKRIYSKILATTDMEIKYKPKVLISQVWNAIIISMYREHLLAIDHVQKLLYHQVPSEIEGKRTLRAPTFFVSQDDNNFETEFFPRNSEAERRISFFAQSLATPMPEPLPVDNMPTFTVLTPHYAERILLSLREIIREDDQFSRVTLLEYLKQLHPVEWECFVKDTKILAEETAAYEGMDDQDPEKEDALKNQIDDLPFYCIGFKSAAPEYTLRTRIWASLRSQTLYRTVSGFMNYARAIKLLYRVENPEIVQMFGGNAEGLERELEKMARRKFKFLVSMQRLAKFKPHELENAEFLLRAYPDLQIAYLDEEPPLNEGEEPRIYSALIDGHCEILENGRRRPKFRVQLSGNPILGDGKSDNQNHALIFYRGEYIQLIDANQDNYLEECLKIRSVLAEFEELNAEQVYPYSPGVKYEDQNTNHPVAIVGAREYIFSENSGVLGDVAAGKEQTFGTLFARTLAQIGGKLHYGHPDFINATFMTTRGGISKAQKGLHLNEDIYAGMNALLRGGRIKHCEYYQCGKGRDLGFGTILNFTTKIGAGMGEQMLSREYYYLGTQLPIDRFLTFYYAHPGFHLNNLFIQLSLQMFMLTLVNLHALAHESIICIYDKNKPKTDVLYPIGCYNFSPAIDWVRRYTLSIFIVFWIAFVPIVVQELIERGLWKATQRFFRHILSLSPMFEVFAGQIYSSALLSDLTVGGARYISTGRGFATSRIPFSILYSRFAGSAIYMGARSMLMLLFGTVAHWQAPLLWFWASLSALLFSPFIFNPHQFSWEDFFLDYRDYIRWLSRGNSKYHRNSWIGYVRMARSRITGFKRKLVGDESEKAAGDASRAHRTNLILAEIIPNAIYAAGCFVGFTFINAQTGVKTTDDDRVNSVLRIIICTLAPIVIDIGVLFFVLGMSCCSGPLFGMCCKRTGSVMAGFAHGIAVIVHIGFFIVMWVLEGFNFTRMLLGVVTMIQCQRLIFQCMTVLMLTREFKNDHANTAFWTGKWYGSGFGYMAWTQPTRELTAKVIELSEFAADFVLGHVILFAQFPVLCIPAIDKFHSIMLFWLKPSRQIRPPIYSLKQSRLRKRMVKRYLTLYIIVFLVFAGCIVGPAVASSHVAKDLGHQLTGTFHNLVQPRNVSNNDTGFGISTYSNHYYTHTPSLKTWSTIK

Nakaseomyces glabratus [14] = assay: Antifungal activity against Candida glabrata isolate 31498 expressing wild type Fks1p and Fks2p F659 deletion mutant by CLSI method in presence of 50% human serum; format: functional; method in brief: as §2
Nakaseomyces glabratus [15] = assay: Antifungal activity against Candida glabrata isolate 51916 expressing wild type Fks1p and Fks2p P667T mutant by CLSI method in presence of 50% human serum; format: functional; method in brief: as §2
1,3-beta-glucan synthase [16] = molecular target: 1,3-beta-glucan synthase (Candida glabrata, UniProt F5BCZ9, P667T); assay: Inhibition of Candida glabrata isolate 51916 1,3-beta-D-glucan synthase wild type Fks1p/Fks2p P667T mutant; set-up: species or system Nakaseomyces glabratus; method in brief: as §1
1,3-beta-glucan synthase (Candida glabrata, UniProt F5BCZ9, P667T), sequence (F5BCZ9 entry or part of it P667T): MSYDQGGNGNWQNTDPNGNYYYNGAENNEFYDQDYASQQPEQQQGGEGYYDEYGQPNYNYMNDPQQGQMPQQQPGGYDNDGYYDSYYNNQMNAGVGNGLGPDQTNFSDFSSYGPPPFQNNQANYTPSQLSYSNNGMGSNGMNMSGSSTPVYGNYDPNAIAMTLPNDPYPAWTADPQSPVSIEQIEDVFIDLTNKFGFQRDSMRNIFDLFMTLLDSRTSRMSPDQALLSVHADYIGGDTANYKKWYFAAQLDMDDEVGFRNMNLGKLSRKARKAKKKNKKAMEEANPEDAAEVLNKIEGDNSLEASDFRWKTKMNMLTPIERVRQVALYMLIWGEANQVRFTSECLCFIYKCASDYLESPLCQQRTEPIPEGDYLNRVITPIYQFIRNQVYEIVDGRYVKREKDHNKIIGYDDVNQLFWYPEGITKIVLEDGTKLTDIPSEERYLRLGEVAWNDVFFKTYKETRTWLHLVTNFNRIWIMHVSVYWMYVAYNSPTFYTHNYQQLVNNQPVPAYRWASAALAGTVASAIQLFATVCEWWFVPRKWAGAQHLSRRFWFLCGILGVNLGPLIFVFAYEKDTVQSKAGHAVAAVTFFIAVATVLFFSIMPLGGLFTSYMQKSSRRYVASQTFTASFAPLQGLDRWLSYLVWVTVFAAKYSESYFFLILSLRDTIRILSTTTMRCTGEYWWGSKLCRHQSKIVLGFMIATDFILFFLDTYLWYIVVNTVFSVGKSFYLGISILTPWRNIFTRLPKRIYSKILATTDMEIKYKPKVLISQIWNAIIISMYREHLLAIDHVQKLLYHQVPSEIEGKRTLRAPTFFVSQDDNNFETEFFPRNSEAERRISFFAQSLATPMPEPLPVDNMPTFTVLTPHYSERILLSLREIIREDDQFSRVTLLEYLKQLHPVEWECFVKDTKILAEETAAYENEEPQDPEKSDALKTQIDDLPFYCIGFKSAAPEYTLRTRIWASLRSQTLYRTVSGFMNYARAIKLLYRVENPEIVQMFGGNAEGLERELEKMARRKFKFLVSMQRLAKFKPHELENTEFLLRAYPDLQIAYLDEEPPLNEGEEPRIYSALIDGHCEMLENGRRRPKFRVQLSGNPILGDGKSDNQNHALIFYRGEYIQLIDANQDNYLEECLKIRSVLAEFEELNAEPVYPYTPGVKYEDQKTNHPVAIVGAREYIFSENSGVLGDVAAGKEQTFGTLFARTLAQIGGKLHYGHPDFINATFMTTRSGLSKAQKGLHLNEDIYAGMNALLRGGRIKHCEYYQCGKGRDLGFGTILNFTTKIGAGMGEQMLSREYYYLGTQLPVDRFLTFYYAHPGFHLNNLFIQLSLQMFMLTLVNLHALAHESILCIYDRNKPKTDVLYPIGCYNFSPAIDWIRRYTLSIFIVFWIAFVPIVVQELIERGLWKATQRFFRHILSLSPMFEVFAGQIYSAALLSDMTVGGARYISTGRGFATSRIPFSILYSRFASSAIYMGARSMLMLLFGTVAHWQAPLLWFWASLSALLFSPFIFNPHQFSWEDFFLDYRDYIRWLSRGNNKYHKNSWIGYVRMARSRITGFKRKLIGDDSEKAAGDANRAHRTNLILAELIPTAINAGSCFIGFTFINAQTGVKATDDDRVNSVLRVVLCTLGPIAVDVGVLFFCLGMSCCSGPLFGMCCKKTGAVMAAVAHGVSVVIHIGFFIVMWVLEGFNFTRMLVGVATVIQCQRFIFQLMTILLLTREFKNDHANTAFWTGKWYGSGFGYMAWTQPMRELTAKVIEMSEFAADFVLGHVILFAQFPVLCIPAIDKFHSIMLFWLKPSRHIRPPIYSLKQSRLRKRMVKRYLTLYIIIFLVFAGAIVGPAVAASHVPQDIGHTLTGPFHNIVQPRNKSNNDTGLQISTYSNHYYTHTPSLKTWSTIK

Nakaseomyces glabratus [17] = assay: Antifungal activity against Candida glabrata isolate 42031 expressing wild type Fks1p and Fks2p D666E mutant by CLSI method in presence of 50% human serum; format: functional; method in brief: as §2
1,3-beta-glucan synthase [18] = molecular target: 1,3-beta-glucan synthase (Candida glabrata, UniProt F5BCZ9, D666E); assay: Inhibition of Candida glabrata isolate 42031 1,3-beta-D-glucan synthase wild type Fks1p/Fks2p D666E mutant; set-up: species or system Nakaseomyces glabratus; method in brief: as §1
Nakaseomyces glabratus [19] = assay: Antifungal activity against Candida glabrata isolate 3830 expressing wild type Fks1p and Fks2p S663P mutant by CLSI method; format: functional; method in brief: as §3
[20] = Inhibition of Candida glabrata isolate 3168 wild type 1,3-beta-D-glucan synthase; set-up: species or system Nakaseomyces glabratus; method in brief: as §1
Nakaseomyces glabratus [21] = assay: Antifungal activity against Candida glabrata isolate 218 expressing wild type Fks1p and Fks2p by CLSI method in presence of 50% human serum; format: functional; method in brief: as §2
Nakaseomyces glabratus [22] = assay: Antifungal activity against Candida glabrata isolate 3169 expressing Fks1p D632E mutant and wild type Fks2p by CLSI method in presence of 50% human serum; format: functional; method in brief: as §2
Nakaseomyces glabratus [23] = assay: Antifungal activity against Candida glabrata ATCC 90030 expressing wild type Fks1p and Fks2p by CLSI method; format: functional
Method in brief: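 Broth microdilution MIC per CLSI M27-A3 in RPMI 1640 medium, also run in RPMI 1640 with 50% serum. Wild-type control strain. Caspofungin and micafungin dissolved in sterile distilled water and anidulafungin in 100% DMSO; stock solutions stored at −86°C. Geometric means used to compare MICs.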

Nakaseomyces glabratus [24] = assay: Antifungal activity against Candida glabrata isolate 3168 expressing wild type Fks1p and Fks2p by CLSI method; format: functional; method in brief: as §3
[25] = Inhibition of Candida glabrata isolate 218 wild type 1,3-beta-D-glucan synthase; set-up: species or system Nakaseomyces glabratus; method in brief: as §1
Nakaseomyces glabratus [26] = assay: Antifungal activity against Candida glabrata isolate 41400 expressing wild type Fks1p and Fks2p D666G mutant by CLSI method in presence of 50% human serum; format: functional; method in brief: as §2
Nakaseomyces glabratus [27] = assay: Antifungal activity against Candida glabrata ATCC 90030 expressing wild type Fks1p and Fks2p by CLSI method in presence of 50% human serum; format: functional; method in brief: as §2
Nakaseomyces glabratus [28] = assay: Antifungal activity against Candida glabrata isolate 21900 expressing Fks1p D632G mutant and wild type Fks2p by CLSI method; format: functional
1,3-beta-glucan synthase [29] = molecular target: 1,3-beta-glucan synthase (Candida glabrata, UniProt F5BCZ9, F659V); assay: Inhibition of Candida glabrata isolate 234 1,3-beta-D-glucan synthase wild type Fks1p/Fks2p F659V mutant; set-up: species or system Nakaseomyces glabratus; method in brief: as §1
Nakaseomyces glabratus [30] = assay: Antifungal activity against Candida glabrata isolate 234 expressing wild type Fks1p and Fks2p F659V mutant by CLSI method; format: functional; method in brief: as §3
Nakaseomyces glabratus [31] = assay: Antifungal activity against Candida glabrata isolate 41400 expressing wild type Fks1p and Fks2p D666G mutant by CLSI method; format: functional; method in brief: as §3
Nakaseomyces glabratus [32] = assay: Antifungal activity against Candida glabrata isolate 42971 expressing Fks1p D632Y mutant and Fks2p R1377STOP mutant by CLSI method in presence of 50% human serum; format: functional; method in brief: as §2
Nakaseomyces glabratus [33] = assay: Ratio of IC50 for Candida glabrata wild type 1,3-beta-glucan synthase to IC50 for Candida glabrata 1,3-beta-glucan synthase mutant
Nakaseomyces glabratus [34] = assay: Antifungal activity against Candida glabrata isolate 3830 expressing wild type Fks1p and Fks2p S663P mutant by CLSI method in presence of 50% human serum; format: functional; method in brief: as §2

CCCCCOc1ccc(-c2cc(-c3ccc(C(=O)N[C@H]4C[C@@H](O)[C@@H](O)NC(=O)[C@@H]5[C@@H](O)[C@@H](C)CN5C(=O)[C@H]([C@H](O)CC(N)=O)NC(=O)[C@H]([C@H](O)[C@@H](O)c5ccc(O)c(OS(=O)(=O)O)c5)NC(=O)[C@@H]5C[C@@H](O)CN5C(=O)[C@H]([C@@H](C)O)NC4=O)cc3)no2)cc1 [MICAFUNGIN] (X1-[Orn(4R-OH,5R-OH)]T[Hyp][hTyr(3S-OH,4S-OH,3'-OSO3H)][Gln(3R-OH)][Pro(3S-OH,4S-Me)]; lactam 1-C)
IC50 [1]: 413.4 ng/mL (≈ 0.325 µM) | IC50 (1,3-beta-glucan synthase [2]): 39.9 nM | MIC (Nakaseomyces glabratus [3]): 2 µg/mL | IC50 (1,3-beta-glucan synthase [4]): 2020 nM | MIC (Nakaseomyces glabratus [5]): 2 µg/mL (≈ 1.57 µM) | MIC (Nakaseomyces glabratus [6]): 0.25 µg/mL (≈ 0.197 µM) | MIC (Nakaseomyces glabratus [7]): 4 µg/mL (≈ 3.15 µM) | IC50 [8]: 99.4 nM | MIC (Nakaseomyces glabratus [9]): 8 µg/mL | MIC (Nakaseomyces glabratus [10]): 0.12 µg/mL (≈ 0.0945 µM) | MIC (Nakaseomyces glabratus [11]): 4 µg/mL | MIC (Nakaseomyces glabratus [12]): 1 µg/mL (≈ 0.787 µM) | IC50 [13]: 270 nM | MIC (Nakaseomyces glabratus [14]): 8 µg/mL | MIC (Nakaseomyces glabratus [15]): 4 µg/mL | IC50 (1,3-beta-glucan synthase [16]): 87.3 nM | MIC (Nakaseomyces glabratus [17]): 4 µg/mL | IC50 (1,3-beta-glucan synthase [18]): 69.8 nM | MIC (Nakaseomyces glabratus [19]): 1 µg/mL (≈ 0.787 µM) | IC50 [20]: 1.29 ng/mL (≈ 0.00102 µM) | MIC (Nakaseomyces glabratus [21]): 1 µg/mL | MIC (Nakaseomyces glabratus [22]): 8 µg/mL | MIC (Nakaseomyces glabratus [23]): 0.03 µg/mL (≈ 0.0236 µM) | MIC (Nakaseomyces glabratus [24]): 0.06 µg/mL (≈ 0.0472 µM) | IC50 [25]: 0.56 ng/mL (≈ 0.000441 µM) | MIC (Nakaseomyces glabratus [26]): 4 µg/mL | MIC (Nakaseomyces glabratus [27]): 0.25 µg/mL | MIC (Nakaseomyces glabratus [28]): 0.5 µg/mL (≈ 0.394 µM) | IC50 (1,3-beta-glucan synthase [29]): 89.3 nM | MIC (Nakaseomyces glabratus [30]): 1 µg/mL (≈ 0.787 µM) | MIC (Nakaseomyces glabratus [31]): 0.12 µg/mL (≈ 0.0945 µM) | MIC (Nakaseomyces glabratus [32]): 8 µg/mL | Ratio IC50 (Nakaseomyces glabratus [33]): 60 | MIC (Nakaseomyces glabratus [34]): 8 µg/mL
